Source: paper PMC10900806 (Asian Journal of Pharmaceutical Sciences, 2024)
“Also recorded” adds a separate entry of the source.

How the values were obtained:
Assay type in all cases: cell-based
B16-F10 cells [1] = settings: 5 µM, 1 h
B16-F10 cells [2] = test: Cell cycle assay; settings: CPT 5 µM, AAM analogs 5 µM, conjugates 5 µM, 1 h at pH 5.5, then 24 h, n = 3
caspase-3 = test: Caspase-3 activity assay; settings: B16-F10 cells, 24 h treatment, Caspase-3 assay kit
In short: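 B16-F10 cells were seeded at 5 × 10^5 per well and cultured overnight. They were then exposed to test peptides for 24 h, and caspase-3 activity was measured with a commercial caspase-3 activity kit.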

B16-F10 cells [3] = test: LDH release assay; settings: 1 h, pH 7.4 or 5.5, CytoTox-ONE kit, n = 3
B16-F10 cells [4] = test: Short-term cytotoxicity, MTT, 1 h; settings: 1 h incubation, serum-free medium, different pH values, n = 3
In short: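 B16-F10 cells were seeded at 1 × 10^4 per well and cultured overnight. They were incubated 1 h with test compounds at different pH values, and viability was assessed by MTT. Membrane-lytic reference peptides served as positive controls. Data are from three independent experiments, given as mean ± SD.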

B16-F10 cells [5] = test: PI uptake assay; settings: 10 µM
In short: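 B16-F10 cells (6 × 10^4) were seeded in glass-bottomed dishes and cultured overnight. End point: 1 h exposure to 10 µM test agent at pH 5.5 or 7.4, then fresh DMEM with PI (1 µg/ml) for 10 min before confocal imaging. Kinetics: 10 µM agent was added to DMEM containing PI (1 µg/ml) at pH 5.5, with images taken every 1 min for 30 min.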

erythrocyte suspension = test: Hemolysis assay; settings: 10% (v/v) mouse erythrocytes in PBS, 1 h, 37 °C, absorbance at 450 nm
In short: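 Heparinised whole mouse blood was centrifuged at 1,000 × g for 15 min. The pellet was washed three times with PBS and resuspended to 10% (v/v) in PBS. Suspension was mixed with test compounds for 1 h at 37 °C, then centrifuged, and supernatant absorbance was read at 450 nm. PBS defined 0% and 0.1% Triton X-100 defined 100% hemolysis.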

B16-F10 cells [6] = test: Endosomal escape, co-localization with LysoTracker Red; settings: 5 µM, pH 5.5, 15 min then further 15, 30 and 60 min, ImageJ
In short: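 Cells were exposed to a FAM-labelled test peptide (5 µM) at pH 5.5 for 15 min, taken as 0 min, then incubated a further 15, 30 or 60 min. Medium was removed and lysosomes were stained with LysoTracker Red (100 nM, 30 min). After confocal imaging, co-localisation was quantified as Pearson's correlation coefficient (R).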

CC[C@@]1(O)C(=O)OCc2c1cc1n(c2=O)Cc2cc3ccccc3nc2-1 [CPT, camptothecin]
cellular uptake of CPT and peptide-CPT conjugates (blue fluorescence, confocal) (B16-F10 cells [1]; pH 7.4 or 5.5, near UV excitation): distinction of fluorescence intensity between pH 7.4 and pH 5.5 was not obvious | cell cycle distribution (B16-F10 cells [2]): significantly increased the cell proportion in the G2/M phase and decreased the cell proportion in the G0/G1 and S phases | caspase-3 activation (caspase-3): significantly activated caspase-3

melittin
LDH release (membrane-lytic activity) (B16-F10 cells [3]): strong release of LDH at both pH 7.4 and 5.5 | short-term cytotoxicity against B16-F10 cells (B16-F10 cells [4]): high cytotoxicity to B16-F10 cells, even at 1.25 µM; also recorded: no obvious pH dependence | PI uptake (PI-positive cells, membrane-disruptive activity) (B16-F10 cells [5]; 1 h, pH 7.4 and 5.5, PI 1 µg/ml, confocal): showed no obvious difference | membrane-lytic behavior in time-lapse images (B16-F10 cells [5]; pH 5.5, PI 1 µg/ml, images every 1 min for 30 min): developed necrosis, including rounding, blebbing, swelling, and bursting | hemolytic activity (erythrocyte suspension): extreme hemolytic activity

GIGAVLHVLTTGLPALISWIHHHHQC(FAM)-NH2 [FAM-AAM-1]
cellular uptake of FAM-labeled peptides, confocal microscopy (B16-F10 cells [1]; serum-free medium, pH 7.4 or 5.5): higher cellular uptake in B16-F10 cells at pH 5.5 than that at pH 7.4 | Pearson's correlation coefficients (r) between FAM-AAM-1 and LysoTracker Red (B16-F10 cells [6]): r-values became gradually low over time
